The source made the active and inactive calls. The calls are words filed in the database; no cut-off is given here.
How the values were obtained:
Aspergillus fumigatus [1] = assay: Fungicidal activity against Aspergillus fumigatus ATCC 90906; type: functional
Candida albicans [2] = assay: Antifungal activity against Candida albicans ATCC 90028 assessed as inhibition of fungal growth by alamar blue assay; type: functional, organism-based
How it was run: (§1)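 Broth microdilution modified from NCCLS. DMSO stocks serially diluted in saline and plated in duplicate. Inoculum set by 0.5 McFarland standard. Media: C. albicans in SDB or RPMI 1640; C. neoformans in SDB; A. fumigatus in RPMI-1640 + 5% Alamar Blue. Highest final concentration 20 µg/mL. Plates read before and after incubation by fluorescence 544ex/590em (A. fumigatus) or OD 630 nm. IC50 from percent growth vs concentration.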

Aspergillus fumigatus [3] = assay: Antifungal activity against Aspergillus fumigatus ATCC 90906 assessed as inhibition of fungal growth by alamar blue assay; type: functional, organism-based; settings: Aspergillus fumigatus, ATCC 90906; read-out: IC50; how it was run: as §1
[4] = Cytotoxicity against african green monkey Vero cells after 48 hrs by neutral red assay; type: cell-based; settings: chlorocebus sabaeus, read-out: TC50
How it was run: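 Vero kidney fibroblasts seeded at 25,000 cells/well and grown 24 h, then exposed to samples up to 20 µg/ml for 48 h. Viable cells measured by neutral red assay. IC50 taken from growth-inhibition vs concentration curves. DMSO served as vehicle control.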

Cryptococcus neoformans [5] = assay: Antifungal activity against Cryptococcus neoformans ATCC 90113 by microscopy; type: functional
How it was run: (§2)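 Modified NCCLS microdilution. Samples in DMSO serially diluted in saline and tested in duplicate against inocula standardized to 0.5 McFarland. Highest final concentration 20 µg/mL. MIC read visually as the lowest concentration with no detectable growth (for Alamar Blue wells, no blue-to-pink change).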

Cryptococcus neoformans [6] = assay: Antifungal activity against Cryptococcus neoformans ATCC 90113 assessed as inhibition of fungal growth by alamar blue assay; type: functional, organism-based; how it was run: as §1
Cryptococcus neoformans [7] = assay: Fungicidal activity against Cryptococcus neoformans ATCC 90113; type: functional
Aspergillus fumigatus [8] = assay: Antifungal activity against Aspergillus fumigatus ATCC 90906 by microscopy; type: functional
How it was run: as §2, with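 “McFarland. Broths: C. albicans SDB or RPMI 1640; C. neoformans SDB; A. fumigatus YM broth.” for “McFarland.”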

Candida albicans [9] = assay: Antifungal activity against Candida albicans ATCC 90028 by microscopy; type: functional
How it was run: as §2, with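 “McFarland. Broths: C. albicans SDB or RPMI 1640; C. neoformans SDB; A. fumigatus YM broth.” for “McFarland.”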

Candida albicans [10] = assay: Fungicidal activity against Candida albicans ATCC 90028; type: functional
Aspergillus fumigatus [11] = assay: Antifungal activity against Aspergillus fumigatus ATCC 90906 assessed as inhibition of fungal growth at 20 ug/mL by alamar blue assay; type: functional, organism-based; how it was run: as §1

| Structure (SMILES) | MFC (Aspergillus fumigatus [1]) [µg/mL] | IC50 (Candida albicans [2]) [µg/mL] | IC50 (Aspergillus fumigatus [3]) [µg/mL] | CC50 at 48 h [4] [µg/mL] | MIC (Cryptococcus neoformans [5]) [µg/mL] | IC50 (Cryptococcus neoformans [6]) [µg/mL] | MFC (Cryptococcus neoformans [7]) [µg/mL] | MIC (Aspergillus fumigatus [8]) [µg/mL] | MIC (Candida albicans [9]) [µg/mL] | MFC (Candida albicans [10]) [µg/mL] | inhibition (Aspergillus fumigatus [11]) |
| --- | --- | --- | --- | --- | --- | --- | --- | --- | --- | --- | --- |
| C[n+]1cc(N(CCCCCC2CCCCC2)c2ccccc2)cc2ccccc21.[I-] | 10 | 1.2 | 4.6 | 9.8 | 0.3 | 0.2 | 0.6 | 10 | 2.5 | 2.5 |  |
| COc1ccccc1N(CCCCCC1CCCCC1)c1ccc[n+](C)c1.[I-] |  | 5 |  |  | 5 | 3 | 5 |  | 10 | 10 | inactive |
| C[n+]1c2cccc(Cl)c2cc2[nH]c3ccccc3c21.O=S(=O)([O-])C(F)(F)F |  | 0.6 | > 20 | 5 | > 20 | 7 |  |  | > 20 |  |  |
| C[n+]1c2ccccc2cc2[nH]c3cccc(Cl)c3c21.[I-] |  | > 20 | > 20 | > 4.7 |  | > 20 |  |  |  |  |  |
| Clc1cccc(Nc2cc3ccccc3[n+](CCCCCC3CCCCC3)c2)c1.[I-] | > 20 | 2 | 3.5 | > 10 | 3.1 | 2 | 50 | 6.3 | 6.3 | 13 |  |
| C[n+]1cccc(N(CCCCCC2CCCCC2)c2ccc(C(F)(F)F)cc2)c1.[I-] | 5 | 1 | 1.5 | > 10 | 2.5 | 1.5 | 5 | 2.5 | 2.5 | 10 |  |
| C[n+]1c2ccc(Cl)cc2cc2[nH]c3ccccc3c21.[I-] | > 20 | 0.5 | 10 |  | 5 | 2 | > 20 | > 20 | 5.5 | > 20 |  |
| Cc1ccccc1N(CCCCCC1CCCCC1)c1ccc[n+](C)c1.[I-] | > 20 | 2.6 | 19 |  | 2.5 | 1.5 | 2.5 | > 20 | 5 | 5 |  |
| C[n+]1cccc(N(CCCCCC2CCCCC2)c2cccc(C(F)(F)F)c2)c1.[I-] | 10 | 3 | 1.5 | > 10 | 2.5 | 1.5 | 5 | 2.5 | 5 | 20 |  |
| C[n+]1cc(N(CCCCCC2CCCCC2)c2cccc(Cl)c2)cc2ccccc21.[I-] | 10 | 0.9 | 1 | > 10 | 1.3 | 0.9 | 5 | 2.5 | 2.5 | 10 |  |
| C[n+]1c2cc(Cl)ccc2c(Cl)c2[nH]c3ccccc3c21.[I-] |  | 1 | > 20 | 10 | 10 | 6 | > 20 |  | 10 | > 20 |  |
| Cc1ccc(N(CCCCCC2CCCCC2)c2ccc[n+](C)c2)cc1.[I-] | 5 | 1.5 | 1.5 | > 10 | 2.5 | 1.5 | 5 | 5 | 2.5 | 10 |  |
| C[n+]1c2ccc(Cl)cc2cc2c1c1ccccc1n2CCCCCC1CCCCC1.[I-] | > 20 | 0.6 |  | 1.4 | 2.5 | 0.9 | 10 | 1.3 | 1.3 | > 20 |  |
| C[n+]1c2ccccc2cc2[nH]c3c(Cl)cccc3c21.[I-] |  | > 20 |  | 3.2 |  | > 20 |  |  |  |  |  |
| C[n+]1c2ccccc2cc2[nH]c3ccc(Br)cc3c21.[I-] |  | 2.5 |  | 0.93 | 20 | 2.5 |  | 10 | > 20 |  |  |
| CCc1ccc(N(CCCCCC2CCCCC2)c2ccc[n+](C)c2)cc1.[I-] |  | 1.3 | 2.7 | 10 | 0.6 | 0.4 | 5 | 5 | 2.5 | 5 |  |

Source: ChEMBL document CHEMBL1641580, “Identification of 3-phenylaminoquinolinium and 3-phenylaminopyridinium salts as new agents against opportunistic fungal pathogens” (Bioorg Med Chem, 2011)
